Results from ChEMBL document CHEMBL4431329, “Peripherally Selective Cannabinoid 1 Receptor (CB1R) Agonists for the Treatment of Neuropathic Pain” (J Med Chem, 2016).
Activity calls are given as the source filed them.

What was measured:
[1] = target: Cannabinoid receptor 1 (Rattus norvegicus, UniProt P20272); experiment: Displacement of [3H]-CP55940 from rat CB1 receptor
[2] = Metabolic stability in Sprague-Dawley rat liver S9 fraction assessed as compound remaining at 10 uM measured at 1 hr by LC/MS analysis; type: ADME, subcellular; conditions: s9, 1 h
In short: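 Compound (10 μM final, from 1 mM ethanol stock) was incubated at 37 °C in male Sprague–Dawley rat liver S9 (1 mg protein/mL). The mix held an NADPH-regenerating system (1 mM NADP, 5 mM glucose 6-phosphate, 1 U/mL G6PDH) in 50 mM KPO4 pH 7.4 with 3 mM MgCl2, preincubated 5 min. Samples at 0–120 min were methanol-extracted and analysed by LC/MS.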

[3] = Metabolic stability in Sprague-Dawley rat plasma assessed as compound remaining at 10 uM measured at 1 hr by LC/MS analysis; type: ADME, cell-free
In short: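 Compound (10 μM final, from 1 mM ethanol stock) was incubated in male Sprague–Dawley rat plasma at 37 °C. Aliquots taken at 0, 30 and 60 min were extracted with 3 volumes methanol and centrifuged. Supernatants were analysed by LC/MS.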

[4] = target: T1, Cannabinoid receptor 1 (Homo sapiens, UniProt P21554); experiment: Displacement of [3H]-CP55940 from human CB1 receptor
In short: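 Radioligand displacement used [3H]-CP55940 as tracer in heterologous competition binding. Unlabeled reference ligands defined nonspecific binding. Ki was calculated by Cheng–Prusoff.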

[5] = target: Cannabinoid receptor 2 (Homo sapiens, UniProt P34972); experiment: Agonist activity at human CB2R expressed in CHO cells by Ca2+ flux assay; type: functional, cell-based
In short: (§1)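 CHO cells stably co-expressing human CB1 or CB2 with Gαq16 were seeded at 40000/well and grown 24 h at 37 °C. They were loaded 1 h at 37 °C with Fluo-4 AM (2 μM final) in HBSS/20 mM HEPES/1% BSA/probenecid. Agonist was added after ~17 s baseline, and fluorescence (ex 488/em 525) was read each 1 s for 60 s. Runs were done 3–6 times; mean ± SEM.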

[6] = test system: Rattus norvegicus; experiment: (§2) Antiallodynic activity in SNE-induced mechanical allodynia naive Sprague-Dawley rat model assessed as decrease in hindpaw ipsilateral withdrawal threshold at 0.6 mg/kg, ip preincubated for 3 hrs followed by SNE addition in presence of rimonabant; type: functional, organism-based
In short: (§3)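 SNE rats were given the test agonist ip alone, or 30 min after pretreatment with a selective CB1R or CB2R antagonist, with sessions at 3-day intervals. Ipsilateral hindpaw withdrawal threshold was measured by digital von Frey (4 readings per paw averaged). Tests were blinded.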

[7] = test system: Rattus norvegicus; experiment: Antiallodynic activity in SNE-induced mechanical allodynia naive Sprague-Dawley rat model assessed as decrease in hindpaw ipsilateral withdrawal threshold at 0.6 mg/kg, ip preincubated for 3 hrs followed by SNE addition in presence of SR141716; type: functional, organism-based; in short: as §3
[8] = Cmax in naive naive Sprague-Dawley rat at 0.3 mg/kg, ip by LC/MS/MS analysis; type: ADME, organism-based; set-up: dose 0.3 mg/kg, route intraperitoneal; conditions: in vivo
In short: (§4)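 Male Sprague–Dawley rats given a single ip injection (drug in 50/50 DMSO:Cremophor EL, diluted in sterile saline, 1.5 mL/kg). Tail-vein blood (~110 μL) drawn at intervals after brief restraint, centrifuged, plasma stored −20 °C. Quantified by LC-MS/MS against standard curves prepared in samples from untreated animals; n = 3 rats.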

[9] = AUC in naive Sprague-Dawley rat at 0.3 mg/kg, ip by LC/MS/MS analysis; type: ADME, organism-based; conditions: in vivo; in short: as §4
[10] = target: T1, Cannabinoid receptor 1; experiment: Agonist activity at human CB1R expressed in CHO cells by Ca2+ flux assay; type: functional, cell-based; in short: as §1
[11] = Toxicity in naive Sprague-Dawley rat assessed as immobility at 0.3 mg/kg, ip after 2 to 48 hrs by catalepsy ring test; type: organism-based; conditions: in vivo
In short: (§5)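 In the ring immobility test, forepaws were placed on a 12 cm horizontal ring with hindpaws just touching the bench. Time to move off was recorded, 100 s cutoff. Testing was pre-dose and 2, 6, 24 and 48 h after ip or oral gavage dosing. Values are peak effect minus vehicle; n = 6–8; blinded.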

[12] = test system: Rattus norvegicus; experiment: Analgesic activity in naive Sprague-Dawley rat assessed as tail flick latency at 0.1 to 10 mg/kg administered through oral gavage up to 48 hrs by tail-flick assay; type: functional, organism-based
In short: (§6)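 Naïve male Sprague–Dawley rats were dosed ip (DMSO/Cremophor EL/saline) or by gavage (DMSO in 20% condensed milk). Radiant heat was aimed 3 cm from the tail tip and latency timed by photocell. Baseline was set to ~5–7 s with a 25 s cutoff. Testing ran 1 h pre-dose and up to 48 h after. Peak effect was taken minus vehicle; n = 6–8; blinded.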

[13] = test system: Rattus norvegicus; experiment: Increase in SNE-induced hindpaw contralateral withdrawal threshold in naive Sprague-Dawley rat at 0.3 mg/kg, ip incubated for 3 hrs followed by SNE addition; type: organism-based; conditions: in vivo
In short: (§7)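 Male Sprague–Dawley rats received unilateral sciatic nerve entrapment. Testing began 8 days post-surgery at 3-day intervals, dosed ip in DMSO/Cremophor EL/saline. Hindpaw withdrawal threshold (g) was read with a digital von Frey meter, 4 readings per paw at 30 s spacing, averaged. Reads were taken 1 h before and 3, 6, 24 and 48 h after dosing; n = 8; blinded; one-way RM ANOVA.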

[14] = test system: Rattus norvegicus; experiment: Antiallodynic activity in SNE-induced mechanical allodynia naive Sprague-Dawley rat model assessed as decrease in hindpaw ipsilateral withdrawal threshold at 0.6 mg/kg, ip preincubated for 3 hrs followed by SNE addition in presence of SR144528; type: functional, organism-based; in short: as §3
[15] = test system: Rattus norvegicus; experiment: Analgesic activity in naive Sprague-Dawley rat assessed as increase in tail flick latency at 0.3 mg/kg, ip up to 48 hrs by tail-flick assay; type: functional, organism-based; in short: as §6
[16] = Toxicity in naive Sprague-Dawley rat assessed as motor incoordination at 0.3 mg/kg, ip after 2 to 48 hrs by rotarod test; type: organism-based; conditions: in vivo
In short: (§8)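 Rats were trained 72 h earlier (3 sessions, 24 h apart) to stay ≥180 s on an accelerating rotarod (4–40 rev over 5 min). Time on rod was recorded to a 3 min cutoff, 1 h pre-dose and 2, 6, 24 and 48 h after ip or oral gavage dosing. Values are peak effect minus vehicle; n = 6–8; blinded.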

[17] = Ratio of drug level in brain to plasma in naive Sprague-Dawley rat at 0.3 mg/kg, ip after 75 mins; type: ADME, organism-based; conditions: read-out: BPR
In short: (§9)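 Samples taken from 3 rats ~75 min after ip dosing. CSF (100–150 μL) was taken from the cisterna magna under isoflurane. Brain was removed after pentobarbital anesthesia and cold-saline intracardiac perfusion. Plasma came from tail-vein blood. Drug was measured by LC-MS/MS against standard curves made in untreated-animal matrix, and the ratio was taken to plasma.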

[18] = Toxicity in naive Sprague-Dawley rat assessed as immobility at 10 mg/kg administered through oral gavage after 2 to 48 hrs by catalepsy ring test; type: organism-based; conditions: in vivo; in short: as §5
[19] = Toxicity in naive Sprague-Dawley rat assessed as hypothermia at 10 mg/kg administered through oral gavage after 2 to 48 hrs by core temperature test; type: organism-based; conditions: in vivo
In short: (§10)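 Naïve rats were acclimated to a restrainer (two 5-min sessions 20 min apart). Core temperature was taken before and 2, 6, 24 and 48 h after ip (DMSO/Cremophor EL/saline) or oral gavage (DMSO in 20% condensed milk) dosing. Dose-response points are mean peak effect minus vehicle; n = 6–8 rats; blinded.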

[20] = test system: Rattus norvegicus; experiment: Antiallodynic activity in SNE-induced mechanical allodynia naive Sprague-Dawley rat model assessed as […] in hindpaw ipsilateral withdrawal threshold at 3 mg/kg, po preincubated for 3 hrs followed by SNE addition; type: functional, organism-based
In short: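 SNE rats were dosed by oral gavage (drug in DMSO diluted in 20% sweetened condensed milk, 16 mL/kg). Ipsilateral/contralateral hindpaw withdrawal thresholds were measured by digital von Frey, 4 readings per paw averaged, before and at intervals after dosing. n = 8 rats; blinded; one-way RM ANOVA against predrug values.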

[21] = Half life in naive Sprague-Dawley rat at 0.3 mg/kg, ip by LC/MS/MS analysis; type: ADME, organism-based; conditions: in vivo; in short: as §4
[22] = Toxicity in naive Sprague-Dawley rat assessed as motor incoordination at 10 mg/kg administered through oral gavage after 2 to 48 hrs by rotarod test; type: organism-based; conditions: in vivo; in short: as §8
[23] = test system: Rattus norvegicus; experiment: Antiallodynic activity in SNE-induced mechanical allodynia naive Sprague-Dawley rat model assessed as reversible […] in hindpaw ipsilateral withdrawal threshold at 0.3 mg/kg, ip preincubated for 3 hrs followed by SNE addition; type: functional, organism-based; in short: as §7
[24] = Toxicity in naive Sprague-Dawley rat assessed as hypothermia at 0.3 mg/kg, ip after 2 to 48 hrs by core temperature test; type: organism-based; conditions: in vivo; in short: as §10
[25] = Ratio of drug level in cerebrospinal fluid to plasma in naive Sprague-Dawley rat at 0.3 mg/kg, ip after 75 mins; type: ADME, organism-based, CSF/Plasma; in short: as §9
[26] = test system: Rattus norvegicus; experiment: as §2, with “tert-Butyl-4-[5-(4-Chlorophenyl)-1-(2,4-dichlorophenyl)-4- methyl-1H-pyrazole-3-amido]piperidine-1-carboxylate” for “rimonabant”; type: functional, organism-based; in short: as §3
[27] = Toxicity in naive Sprague-Dawley rat assessed as immobility at 0.1 to 10 mg/kg administered through oral gavage after 2 to 48 hrs by catalepsy ring test; type: organism-based; conditions: in vivo; in short: as §5
[28] = Toxicity in naive Sprague-Dawley rat assessed as motor incoordination at 0.1 to 10 mg/kg administered through oral gavage after 2 to 48 hrs by rotarod test; type: organism-based; conditions: in vivo; in short: as §8
[29] = Toxicity in naive Sprague-Dawley rat assessed as hypothermia at 0.1 to 10 mg/kg administered through oral gavage after 2 to 48 hrs by core temperature test; type: organism-based; conditions: in vivo; in short: as §10

T1 sequence (P21554 whole entry): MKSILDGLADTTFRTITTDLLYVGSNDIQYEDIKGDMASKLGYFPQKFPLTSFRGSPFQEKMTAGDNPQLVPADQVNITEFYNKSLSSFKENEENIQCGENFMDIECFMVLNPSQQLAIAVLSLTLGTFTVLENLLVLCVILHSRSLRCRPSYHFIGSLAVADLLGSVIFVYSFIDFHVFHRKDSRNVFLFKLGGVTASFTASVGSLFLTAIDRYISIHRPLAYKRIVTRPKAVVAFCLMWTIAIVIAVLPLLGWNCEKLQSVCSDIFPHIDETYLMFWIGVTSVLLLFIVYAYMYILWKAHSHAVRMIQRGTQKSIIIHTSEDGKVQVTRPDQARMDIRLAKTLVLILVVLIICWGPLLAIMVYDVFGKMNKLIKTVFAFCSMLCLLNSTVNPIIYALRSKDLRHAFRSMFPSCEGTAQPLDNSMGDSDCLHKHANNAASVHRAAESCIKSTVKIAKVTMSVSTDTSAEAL
Sequence of Cannabinoid receptor 2 (P34972 whole entry): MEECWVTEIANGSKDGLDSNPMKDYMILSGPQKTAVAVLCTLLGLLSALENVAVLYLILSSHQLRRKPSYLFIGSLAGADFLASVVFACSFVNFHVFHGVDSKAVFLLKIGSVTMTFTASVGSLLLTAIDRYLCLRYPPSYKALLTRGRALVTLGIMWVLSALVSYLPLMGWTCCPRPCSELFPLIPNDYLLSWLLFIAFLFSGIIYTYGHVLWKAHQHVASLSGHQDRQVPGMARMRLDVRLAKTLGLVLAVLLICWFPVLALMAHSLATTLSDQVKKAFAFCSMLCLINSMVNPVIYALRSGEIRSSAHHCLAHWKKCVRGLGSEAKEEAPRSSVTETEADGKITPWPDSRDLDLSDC
Sequence of Cannabinoid receptor 1 (Rattus norvegicus, UniProt P20272) (P20272 whole entry): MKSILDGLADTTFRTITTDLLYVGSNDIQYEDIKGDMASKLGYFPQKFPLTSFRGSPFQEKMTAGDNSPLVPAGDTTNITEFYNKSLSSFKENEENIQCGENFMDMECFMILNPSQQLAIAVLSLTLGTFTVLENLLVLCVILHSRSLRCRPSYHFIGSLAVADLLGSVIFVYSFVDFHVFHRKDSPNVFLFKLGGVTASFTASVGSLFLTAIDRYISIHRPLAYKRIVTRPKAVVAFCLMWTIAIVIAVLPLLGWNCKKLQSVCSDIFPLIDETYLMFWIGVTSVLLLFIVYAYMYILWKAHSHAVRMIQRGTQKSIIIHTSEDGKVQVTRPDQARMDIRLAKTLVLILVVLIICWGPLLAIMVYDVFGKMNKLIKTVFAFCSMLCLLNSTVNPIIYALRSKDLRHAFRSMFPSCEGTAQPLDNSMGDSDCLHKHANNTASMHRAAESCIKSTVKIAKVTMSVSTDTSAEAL

## COc1ccc(C(=O)c2c(C)n(CCN3CCOCC3)c3ccccc23)cc1 [PRAVADOLINE]
[1]
  Ki: 2510 nM

## CCCCCn1cc(C(=O)c2cccc3ccccc23)c2ccc(F)cc21
[2]
  Stability: 30%
[3]
  Stability: 80%

## CCCCCn1cc(C(=O)c2cccc3ccccc23)c2cc(F)ccc21
[2]
  Stability: 13%
[3]
  Stability: 99%

## CCCCCCC1=C/C(=C\c2cccc3ccccc23)c2ccccc21
[4]
  Ki: 436 nM

## CCCCCn1cc(C(=O)c2ccc(C(=O)O)c3ccccc23)c2ccccc21
[4]
  Ki: > 10000 nM

## CCCc1ccc(/C=C2\C=C(CCN3CCOCC3)c3ccccc32)c2ccccc12
[2]
  Stability: 37%
[5]
  EC50: 94 nM
  Emax: 69%
[6]
  Activity: inactive
[7]
  Activity: inactive
[8]
  Cmax: 11.9 ng/mL
[9]
  AUC: 112 ng·h/mL
[10]
  EC50: 182 nM
  Emax: 108%
[11]
  Activity: Non-Toxic
[12]
  Activity: Active
[13]
  Activity: Toxic
[14]
  Activity: Active
[15]
  Activity: Active
[16]
  Activity: Non-Toxic
[17]
  Kp at 1.25 h: 0.182
[18]
  Activity: Non-Toxic
[19]
  Activity: Non-Toxic
[20]
  Activity: Active
[21]
  half-life: 7.2 h
[22]
  Activity: Non-Toxic
[23]
  Activity: Active
[24]
  Activity: Non-Toxic
[3]
  Stability: 92%
[25]
  Kp at 1.25 h: 0.001
[26]
  Activity: inactive

## COc1ccc(C(=O)c2c(C)n(CC[N+]3(C)CCOCC3)c3ccccc23)cc1
[4]
  Ki: > 10000 nM

## CCc1ccc(/C=C2\C=C(CCN3CCOCC3)c3ccccc32)c2ccccc12
[27]
  Activity: Non-Toxic
[5]
  EC50: 163 nM
  Emax: 59%
[10]
  EC50: 141 nM
  Emax: 121%
[12]
  Activity: Active
[15]
  Activity: Active
[28]
  Activity: Non-Toxic
[29]
  Activity: Non-Toxic

## C1=C(CCN2CCOCC2)c2ccccc2/C1=C/c1ccco1
[4]
  Ki: > 10000 nM
